Source: ChEMBL document CHEMBL1156387, “Novel esters of glaucarubolone as inducers of terminal differentiation of promyelocytic HL-60 cells and inhibitors of 7,12-dimethylbenz[a]anthracene-induced preneoplastic lesion formation in mouse mammary organ culture” (J Nat Prod, 2001)

What was measured:
[1] = tested on: HL-60; experiment: Cytotoxicity against human HL60 cells assessed as loss of membrane integrity after 4 days by trypan blue exclusion assay; format: functional, cell-based; conditions: HL-60, 96 h
In short: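 After 18 h recovery at 10^5 cells/mL, HL-60 cells were treated 4 days with samples (final DMSO 0.1% v/v). Cells were mixed 1:4 with trypan blue (0.2% w/v in PBS), held at least 5 min at room temperature and counted by hemocytometer. Viability was taken from duplicate samples; IC50 from 5–7 concentrations in duplicate.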

[2] = tested on: HL-60; experiment: Antiproliferative activity against human HL60 cells assessed as inhibition of [3H]thymidine incorporation after 4 days by liquid scintillation counter; format: functional, cell-based
In short: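 HL-60 cells in log phase diluted to 10^5 cells/mL, preincubated 18 h, then exposed to samples in DMSO (final 0.1% v/v; DMSO-only controls) for 4 days. Cells then pulsed with [3H]thymidine (0.5 μCi/mL, 65 Ci/mmol) for 18 h at 37 °C, 5% CO2, harvested onto glass fiber filters, scintillation counted; incorporation per 10^6 cells as % of DMSO control. IC50 from 5–7 concentrations in duplicate.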

[3] = tested on: HL-60; experiment: Selectivity index, ratio of cytotoxic IC50 to antiproliferative IC50 for human HL60 cells; format: functional
In short: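 Index = cytotoxic IC50 (trypan blue, 4-day HL-60 exposure) divided by antiproliferative IC50 ([3H]thymidine incorporation), each from dose–response with at least five points.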

[4] = Inhibition of DMBA-induced preneoplastic lesion formation in a BALB/c mouse mammary organ culture at 2 uM pretreated for 10 days before DMBA-challenge measured after 14 days; format: functional; conditions: Mammary gland
In short: (§1)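 Female BALB/c mice, 4 weeks old, primed 9 days with estradiol 1 μg plus progesterone 1 mg. Thoracic glands were cultured 10 days with insulin, prolactin, aldosterone and hydrocortisone plus test agent at 2 μM. DMBA 2 μg/mL was given for 24 h on day 3. Regression followed for 14 days in insulin alone. Glands were formalin-fixed and alum carmine-stained. Lesion incidence gave % inhibition versus DMBA control. Toxicity was scored as duct dilation or amorphous disintegration.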

[5] = Toxicity in BALB/c mouse mammary organ culture assessed as morphological changes in mammary gland at 2 uM after 10 days; format: tissue-based; conditions: ex_vivo, 240 h; in short: as §1
[6] = tested on: HL-60; experiment: Induction of cell differentiation in human HL60 cells assessed as superoxide anion production after 4 days by NBT reduction assay; format: functional, cell-based; conditions: HL-60, 96 h
In short: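 Cells diluted to 10^5/mL and recovered overnight were exposed 4 days to samples (0.1% v/v DMSO final). Cell suspension (10^6 cells) was mixed 1:1 with NBT 2 mg/mL plus TPA 1 μg/mL in PBS and held 1 h at 37 °C. Formazan-positive cells were counted microscopically among >200 cells. EC50 from 5–7 concentrations in duplicate; 1α,25-dihydroxyvitamin D3 served as reference.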

Row | SMILES | IC50 [1] [nM] | IC50 [2] [nM] | Ratio IC50 [3] | inhibition at 2 µM [4] [%] | Activity [5] | EC50 [6] [nM]
1 | CC[C@](O)(CC(=O)O[C@H]1C(=O)O[C@@H]2C[C@H]3C(C)=CC(=O)[C@@H](O)[C@]3(C)[C@H]3[C@]4(O)OC[C@]32[C@@H]1[C@@H](C)[C@H]4O)C(C)C | 13 | 9 | 1.5 | 44 | Non-toxic | 19
2 | CCC(CC)(CO)C(=O)O[C@H]1C(=O)O[C@@H]2C[C@H]3C(C)=CC(=O)[C@@H](O)[C@]3(C)[C@H]3[C@]4(O)OC[C@]32[C@@H]1[C@@H](C)[C@H]4O | 950 | 150 | 6.5 | 70 | Non-toxic | 500
3 | CC1=CC(=O)[C@@H](O)[C@]2(C)[C@H]3[C@]4(O)OC[C@]35[C@H]([C@@H](C)[C@H]4O)[C@@H](OC(=O)CC3(O)CCC3)C(=O)O[C@@H]5C[C@@H]12 | 280 | 260 | 1.1 | 33 | Non-toxic | 140
4 | CC1=CC(=O)[C@@H](O)[C@]2(C)[C@H]3[C@]4(O)OC[C@]35[C@H]([C@@H](C)[C@H]4O)[C@@H](OC(=O)CC(C(C)C)C(C)C)C(=O)O[C@@H]5C[C@@H]12 | 150 | 75 | 2 | 40 | Non-toxic | 55
5 | CC1=CC(=O)[C@@H](O)[C@]2(C)[C@H]3C4(O)OC[C@@]35[C@@H](C[C@@H]12)OC(=O)C[C@H]5[C@@H](C)[C@H]4O (single isomer, unassigned) [CHAPARRINONE] | 5000 | 1200 | 4.3 | 25 | Non-toxic | 2400
6 | COC(=O)[C@@]12OC[C@]34[C@H]([C@@H](O)[C@@H]1O)[C@@]1(C)CC(=O)C(O)=C(C)[C@@H]1C[C@H]3OC(=O)[C@H](OC(=O)/C=C(\C)C(C)C)[C@@H]24 [BRUCEANTIN] | 40 | 40 | 1 | 70 | Non-toxic | 20
7 | CC1=CC(=O)[C@@H](O)[C@@]2(C)[C@H]1CC[C@@]13CO[C@]4(C)[C@@H]1C(=O)O[C@H]4[C@H](O)[C@@H]32 [SAMADERIN B] | > 2000 | 400 | >6 | 0 | Non-toxic | 1000
